Experiments:
Mus musculus [1] = test: Hypolipidiemic activity in tyloxapol-induced ICR mouse hyperlipidemic model assessed as reduction in serum triglyceride level at 25 mg/kg, ip after 24 hrs; assay type: functional; set-up: scale not given: the % may be the effect or the level left; settings: route intraperitoneal
Mus musculus [2] = test: Hypolipidiemic activity in tyloxapol-induced ICR mouse hyperlipidemic model assessed as increase in serum HDL-cholesterol level at 25 mg/kg, ip after 24 hrs; assay type: functional; settings: route intraperitoneal
Mus musculus [3] = test: Hypolipidiemic activity in tyloxapol-induced ICR mouse hyperlipidemic model assessed as increase in serum HDL-cholesterol level at 50 mg/kg, ip after 24 hrs; assay type: functional; settings: route intraperitoneal
Mus musculus [4] = test: Hypolipidiemic activity in tyloxapol-induced ICR mouse hyperlipidemic model assessed as reduction in serum cholesterol level at 50 mg/kg, ip after 24 hrs; assay type: functional; set-up: scale not given: the % may be the effect or the level left; settings: route intraperitoneal
Mus musculus [5] = test: Hypolipidiemic activity in tyloxapol-induced ICR mouse hyperlipidemic model assessed as reduction in serum LDL-cholesterol level at 25 mg/kg, ip after 24 hrs; assay type: functional; set-up: scale not given: the % may be the effect or the level left; settings: route intraperitoneal
Mus musculus [6] = test: Hypolipidiemic activity in tyloxapol-induced ICR mouse hyperlipidemic model assessed as reduction in serum triglyceride level at 50 mg/kg, ip after 24 hrs; assay type: functional; set-up: scale not given: the % may be the effect or the level left; settings: route intraperitoneal
Mus musculus [7] = test: Hypolipidiemic activity in tyloxapol-induced ICR mouse hyperlipidemic model assessed as reduction in serum LDL-cholesterol level at 100 mg/kg, ip after 24 hrs; assay type: functional; set-up: scale not given: the % may be the effect or the level left; settings: route intraperitoneal
Mus musculus [8] = test: Hypolipidiemic activity in tyloxapol-induced ICR mouse hyperlipidemic model assessed as reduction in serum cholesterol level at 100 mg/kg, ip after 24 hrs; assay type: functional; set-up: scale not given: the % may be the effect or the level left; settings: route intraperitoneal
[9] = Metabolic stability in presence of alpha-chymotrypsin (unknown origin) assessed as retention time by HPLC analysis; assay type: ADME; settings: human
Mus musculus [10] = test: Hypolipidiemic activity in tyloxapol-induced ICR mouse hyperlipidemic model assessed as reduction in serum triglyceride level at 100 mg/kg, ip after 24 hrs; assay type: functional; set-up: scale not given: the % may be the effect or the level left; settings: route intraperitoneal
Mus musculus [11] = test: Hypolipidiemic activity in tyloxapol-induced ICR mouse hyperlipidemic model assessed as increase in serum HDL-cholesterol level at 100 mg/kg, ip after 24 hrs; assay type: functional; settings: route intraperitoneal
[12] = Metabolic stability in presence of pepsin (unknown origin) assessed as retention time by HPLC analysis; assay type: ADME; settings: human, isolated protein
Mus musculus [13] = test: Hypolipidiemic activity in tyloxapol-induced ICR mouse hyperlipidemic model assessed as reduction in serum cholesterol level at 25 mg/kg, ip after 24 hrs; assay type: functional; set-up: scale not given: the % may be the effect or the level left; settings: route intraperitoneal
Mus musculus [14] = test: Hypolipidiemic activity in tyloxapol-induced ICR mouse hyperlipidemic model assessed as reduction in serum LDL-cholesterol level at 50 mg/kg, ip after 24 hrs; assay type: functional; set-up: scale not given: the % may be the effect or the level left; settings: route intraperitoneal
Mus musculus [15] = test: Hypolipidiemic activity in tyloxapol-induced ICR mouse hyperlipidemic model assessed as reduction in serum cholesterol level at 17 mg/kg, ip after 24 hrs; assay type: functional; set-up: scale not given: the % may be the effect or the level left; settings: route intraperitoneal
Summary of the method: (§1)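 Male ICR mice (25–30 g) were kept at 24 °C with a 12 h light/dark cycle on standard pellet diet with free water. Hyperlipidemia was induced with tyloxapol (400 per table) and test agents were given ip. After 24 h, retro-orbital blood was centrifuged and serum TC, HDL-C and TG were measured. LDL-C was calculated by the Friedewald equation. Assays were run in duplicate; values are means of 6 mice.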

Mus musculus [16] = test: Hypolipidiemic activity in tyloxapol-induced ICR mouse hyperlipidemic model assessed as increase in serum HDL-cholesterol level at 17 mg/kg, ip after 24 hrs; assay type: functional; settings: route intraperitoneal; summary of the method: as §1
Mus musculus [17] = test: Hypolipidiemic activity in tyloxapol-induced ICR mouse hyperlipidemic model assessed as reduction in serum LDL-cholesterol level at 17 mg/kg, ip after 24 hrs; assay type: functional; set-up: scale not given: the % may be the effect or the level left; settings: route intraperitoneal; summary of the method: as §1
Mus musculus [18] = test: Hypolipidemic activity in tyloxapol-induced ICR mouse hyperlipidemic model assessed as reduction in serum triglyceride level at 17 mg/kg, ip after 24 hrs; assay type: functional; set-up: scale not given: the % may be the effect or the level left; settings: route intraperitoneal; summary of the method: as §1

Structure (SMILES)	Activity (Mus musculus [1]) [%]	Activity (Mus musculus [2]) [%]	Activity (Mus musculus [3]) [%]	Activity (Mus musculus [4]) [%]	Activity (Mus musculus [5]) [%]	Activity (Mus musculus [6]) [%]	Activity (Mus musculus [7]) [%]	Activity (Mus musculus [8]) [%]	Retention_time [9] [min]	Activity (Mus musculus [10]) [%]	Activity (Mus musculus [11]) [%]	Retention_time [12] [min]	Activity (Mus musculus [13]) [%]	Activity (Mus musculus [14]) [%]	Activity (Mus musculus [15]) [%]	Activity (Mus musculus [16]) [%]	Activity (Mus musculus [17]) [%]	Activity (Mus musculus [18]) [%]	Retention time [9] [min]
CCCCc1cc(OC)c(OC)cc1O	-82.57	23.73	11.86	-67.04	-74.78	-79.17	-74.69	-70.1	12.44	-83.94	23.73	12.45	-70.1	-70.93	–	–	–	–	–
CCCc1cc(OC)c(OC)cc1O	-82.75	49.15	25.42	-66.7	-78.15	-73.85	-73.63	-69.22	–	-77.98	15.25	–	-71.84	-71.61	–	–	–	–	–
CCc1cc(OC)c(OCC(=O)OC)cc1O	-72.94	40.68	28.81	-69.22	-86.14	-59.63	-82.58	-78.2	7.78	-75.87	-3.39	7.78	-79.08	-75.26	–	–	–	–	–
CCC(=O)c1cc(OC)c(OCC(=O)OC)cc1O	-59.82	-3.39	66.1	-66.87	-72.18	-31.93	-81.33	-74.46	–	-75.41	45.76	–	-68.18	-76.03	–	–	–	–	–
CCC(C)(C)C(=O)O[C@H]1C[C@@H](C)C=C2C=C[C@H](C)[C@H](CC[C@@H]3C[C@@H](O)CC(=O)O3)[C@H]21 [SIMVASTATIN]	–	–	–	–	–	–	–	–	–	–	–	–	–	–	-63.46	292.2	-84.31	-57	–
CCc1cc(OC)c(OC)cc1O	-76.79	33.9	25.42	-73.41	-72.47	-86.97	-83.93	-75.85	–	-81.65	71.19	6.95	-67.13	-78.34	–	–	–	–	6.94
CCCC(=O)c1cc(OC)c(OCC(=O)OC)cc1O	-73.12	30.51	20.34	-49.26	-84.7	-27.8	-79.4	-73.23	13.18	-73.58	35.59	13.16	-78.38	-54.28	–	–	–	–	–
CCC(=O)c1cc(OC)c(OC)cc1O	-80.09	6.78	16.95	-81.95	-86.72	-81.01	-88.35	-81.43	–	-80.92	40.68	–	-81.69	-87.68	–	–	–	–	–
CCCCc1cc(OC)c(OCC(=O)OC)cc1O	-20.46	11.86	-3.39	-59.46	-77.77	-49.82	-89.51	-79.95	13.8	-82.75	89.83	13.81	-70.62	-62.75	–	–	–	–	–
COc1cc(O)c(C(C)=O)cc1OC	-59.63	-4.75	44.07	-80.09	-76.23	-80.92	-87.68	-80.12	8.58	-82.11	55.93	8.57	-71.84	-87.01	–	–	–	–	–
COC(=O)COc1cc(O)c(C(C)=O)cc1OC	-28.62	8.47	1.69	-72.71	-81.62	-74.77	-85.76	-75.33	8.68	-51.38	13.56	8.67	-74.72	-76.9	–	–	–	–	–
CCCc1cc(OC)c(OCC(=O)OC)cc1O	-84.13	91.53	57.63	-80.21	-89.32	-81.93	-81.23	-74.02	–	-71.38	50.85	–	-79.77	-87.97	–	–	–	–	–
CCCC(=O)c1cc(OC)c(OC)cc1O	-69.54	33.9	30.51	-81.4	-80.65	-77.25	-88.74	-83.26	13.83	-79.36	8.47	13.84	-74.28	-87.97	–	–	–	–	–

From ChEMBL document CHEMBL3351651 (Bioorg Med Chem, 2014)
